Data on 167 variants can be found in the RNAGym collection of RNA variant scans (doi:10.1126/science.aae0568).

Sequences and labels used below:
B1: tRNA (parent)
chain: GUUCCGUUGGCGUAAUGGUAACGCGUCUCCCUCCUAAGGAGAAGACUGCGGGUUCGAGUCCCGUACGGAACG

Variants at the floor of the assay were thinned out.

This series covers variants of B1. Briefly: yeast fitness relative to wild type (ratio to wild type); higher = fitter; tRNA-Arg(CCU), competitive growth, 37 C, YPD. In short, it runs like this:
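Variants of the tRNA-Arg(CCU) gene, chemically synthesised with a 3% per-site mutation rate at 69 sites, were placed at the native genomic locus in Saccharomyces cerevisiae. The pooled strains were competed in YPD at 37°C for 24 hours in six parallel replicates. Gene amplicons from the start population and from each end population were read by 100-nucleotide paired-end sequencing. Darwinian fitness relative to wild type came from changes in genotype frequencies; genotypes needed ≥ 100 starting reads, and estimates < 0.5 were set to 0.5.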
Regarding C27U C31G A43C C49G G52C, the yeast fitness is no more than 0.5.

C5U G12A G52C A70U: the yeast fitness was no more than 0.5.

Regarding G38C G56A, the yeast fitness came to 0.789.

As for C5G C22U A57G, the yeast fitness was no more than 0.5.

For the variant C5A A14C G23A C24G A36U G63A G68A, the yeast fitness stood at 0.579.

For the variant C31U A36C A45C C61G, the yeast fitness is no more than 0.5.

For the variant C33G A36U, the yeast fitness was 0.589.

In the case of C5A U8C A21G A45C G56C C66U, the yeast fitness was no more than 0.5.

As to C5A U26A, the yeast fitness is 0.717.

For U28A A45C, the yeast fitness is 0.79.

As for C29A C34U G48C, the yeast fitness was no more than 0.5.

C31A C61U: the yeast fitness amounted to 0.845.

Take A15U C29A C34G: the yeast fitness was no more than 0.5.

In the case of C31U A42U, the yeast fitness was 0.957.

A20C G25C G38C G56C G63C U64C: the yeast fitness stood at 0.524.

With C4U G44A C46U A69C, the yeast fitness came out at 0.829.

For C33A C46A C61G A69G, the yeast fitness is no more than 0.5.

As to C30U A40U, the yeast fitness was 0.965.

As for A21U U59G, the yeast fitness came to 0.583.

A14U U26G A37C: the yeast fitness was no more than 0.5.

As to C4A A43C G58A, the yeast fitness turned out to be 0.588.

For the variant U7A G10A C31G, the yeast fitness is no more than 0.5.

For U28G C34G A36G G44C C61G, the yeast fitness is no more than 0.5.

In the case of C31G G52C, the yeast fitness was determined as 0.531.

On to U2A C11G G25A A40U C49A C55U, for which the yeast fitness is no more than 0.5.

As to C29G C55U U59G, the yeast fitness was no more than 0.5.

On to U16A C33G A36U, for which the yeast fitness is 0.57.

In the case of C5U U28G, the yeast fitness worked out at 0.71.

On to G6C G38C G68A A70U, for which the yeast fitness is no more than 0.5.

In the case of G23A C55U, the yeast fitness amounted to 0.625.

In the case of C24G C33G, the yeast fitness worked out at 0.666.

As to C4G G10C C46G, the yeast fitness was found to be 0.632.

Regarding C4U C24G U26A U28G U47C, the yeast fitness is no more than 0.5.

With C22G C31A A43G, the yeast fitness was no more than 0.5.

Consider C24A C55G, for which the yeast fitness amounted to 0.545.

As to U3G A45C A69U, the yeast fitness turned out to be 1.08.

As for A15C G25C G52A A57C C60G, the yeast fitness is no more than 0.5.

On to C4U A70U, for which the yeast fitness came to 1.02.

On to G6A A15U, for which the yeast fitness came to 0.628.

U2G C4U G6C C31G: the yeast fitness was no more than 0.5.

A14U A20U G52U: the yeast fitness was found to be 0.591.

With A14C C34G, the yeast fitness came out at 0.577.

Turning to U47A A57U, the yeast fitness worked out at 0.655.

For U13C C27U A37C, the yeast fitness is no more than 0.5.

Regarding G9A U19G A37C A43U C46G G68A, the yeast fitness was no more than 0.5.

Regarding U3A C4U C11A U53A A65U, the yeast fitness is no more than 0.5.

In the case of U13A A42U, the yeast fitness worked out at 1.03.

As to U3C C24U C55G A70U, the yeast fitness is no more than 0.5.

For U13G G38C, the yeast fitness turned out to be 0.757.

As for C5A C55A G56C, the yeast fitness was no more than 0.5.

Turning to G23A C24U U35A C60A A69C, the yeast fitness was 0.607.

For C5A G25C, the yeast fitness turned out to be 0.86.

With U19C A20G, the yeast fitness worked out at 0.964.

On to C5G G10A A20U C24U C34U A43U A69C, for which the yeast fitness came out at 0.667.

With G18A G63A A69C, the yeast fitness came out at 0.827.

With C30U G41C A69U, the yeast fitness is no more than 0.5.

On to C29U G63A, for which the yeast fitness was determined as 0.803.

With A20U C34A G67A, the yeast fitness is no more than 0.5.

As for G9A G23C G39C, the yeast fitness is no more than 0.5.

For the variant A15U G38C G39A A43C, the yeast fitness is no more than 0.5.

For the variant C5A G58A, the yeast fitness came to 0.909.

For the variant U3C U13C U16A A42G C49G U54C G63C A70U, the yeast fitness was 0.532.

As to G17A C31U C66A, the yeast fitness was no more than 0.5.

For U26C U35A U47A U54A, the yeast fitness is no more than 0.5.

C4U A20G A45U C61U C62G: the yeast fitness amounted to 0.53.

With A36C A45C C55G C62A G68A, the yeast fitness amounted to 0.575.

Take G6A G10C A20C U28C A36U: the yeast fitness amounted to 0.695.

Turning to G25A G44A, the yeast fitness was determined as 0.841.

For U2A C4G A42G A45U C66U, the yeast fitness is no more than 0.5.

Consider A20G C60G A69C, for which the yeast fitness was no more than 0.5.

For the variant U3G C4A C11G C31G, the yeast fitness was determined as 0.533.

Take U8A A21G C24A C30A A45U C49A A65U: the yeast fitness was no more than 0.5.

As for C29U C34G, the yeast fitness is 0.603.

As to U16C A70C, the yeast fitness was found to be 1.1.

Consider U16C C29U A36U A40C C46U U64C, for which the yeast fitness is no more than 0.5.

For U3G U47C, the yeast fitness came out at 0.901.

G6C C33A G56A U59A: the yeast fitness was no more than 0.5.

In the case of A15U C30G G50A, the yeast fitness was no more than 0.5.

G9C C49U C55U U64C: the yeast fitness was no more than 0.5.

For the variant C4A U7C C27U U53A, the yeast fitness was no more than 0.5.

As to G18A U26G G50C C62A G63C, the yeast fitness was no more than 0.5.

With G41A U47A A70G, the yeast fitness came out at 0.571.

For G12A C29A G68A A69C, the yeast fitness was no more than 0.5.

On to G12A U13C A15U, for which the yeast fitness was 0.507.

For the variant C22U C27U G51A A57U C61G, the yeast fitness is no more than 0.5.

As for U3A C31A C34A A37C, the yeast fitness is 0.661.

Regarding A21U A36C G56C, the yeast fitness is no more than 0.5.

A40U A65U: the yeast fitness is 0.868.

As to G12C C22G G23A A37C A43C, the yeast fitness was determined as 0.534.

Turning to C33U G44A, the yeast fitness was found to be 0.652.

Regarding C5U U7G A14C C29G, the yeast fitness was no more than 0.5.

Consider A20C C27U C62U, for which the yeast fitness was determined as 0.731.

Regarding C5A A15U A21U C61U A69C, the yeast fitness was no more than 0.5.

Take U16G C31G C66U: the yeast fitness turned out to be 0.586.

On to C4U G9A C29A U53A, for which the yeast fitness is no more than 0.5.

For the variant U2C A65U, the yeast fitness stood at 1.05.

As to G52A C61U, the yeast fitness is 0.886.

For U26A C27G, the yeast fitness was found to be 0.57.

Consider A45U U53A, for which the yeast fitness turned out to be 0.723.

With A45U U53G, the yeast fitness is no more than 0.5.

On to G58A C61U A70G, for which the yeast fitness turned out to be 1.02.

As to A15C U19G C55G, the yeast fitness was no more than 0.5.

As for C11U A15G U26G C33A C55G, the yeast fitness was no more than 0.5.

With G10A U13A A14C A43U C60G, the yeast fitness was no more than 0.5.

Turning to C34U C55U A65U, the yeast fitness turned out to be 0.607.

On to U32G A43C, for which the yeast fitness was 0.694.

As to A36C G50C, the yeast fitness is 0.54.

In the case of C24A C29U G50A, the yeast fitness was no more than 0.5.

Turning to G6C C29U G44A A65G, the yeast fitness was no more than 0.5.

Take G23C C27G C31U: the yeast fitness was no more than 0.5.

Turning to C11U U32A A42C, the yeast fitness is 0.545.

A37G A42U G48C C49U: the yeast fitness came to 0.599.

As to U13C A20G C46U, the yeast fitness stood at 0.66.

As to C4A A57G A70C, the yeast fitness is 0.617.

Take C30G A40G: the yeast fitness was 0.605.

Take G25A C61U: the yeast fitness is 0.971.

With G9C A14G G67A, the yeast fitness was no more than 0.5.

U16C C30A G41C A45C C46G: the yeast fitness is no more than 0.5.

For the variant A15G U28C A37C, the yeast fitness is no more than 0.5.

As for C5G U19C U54C A69C, the yeast fitness was no more than 0.5.

For the variant G6A A20C, the yeast fitness came out at 0.714.

Turning to U35A A43C, the yeast fitness came out at 0.636.

Regarding C5G G52A A65G A70U, the yeast fitness is no more than 0.5.

Regarding C4A U32C G68C, the yeast fitness is 0.867.

Regarding U3C U13A A14C A42G, the yeast fitness is no more than 0.5.

For C30U G38C G58A C61A, the yeast fitness was no more than 0.5.

For the variant G18A U53G, the yeast fitness is no more than 0.5.

C31U A36G A57U: the yeast fitness was no more than 0.5.

In the case of A21G C22A C55A G67C, the yeast fitness is no more than 0.5.

On to C31A A43G, for which the yeast fitness worked out at 0.897.

For C29A C33U C62A A69C, the yeast fitness was no more than 0.5.

Regarding G52A A65U, the yeast fitness is 0.631.

Consider G9C G10A G12C A45U C60A, for which the yeast fitness is no more than 0.5.

Take C4G G39A U53A: the yeast fitness was no more than 0.5.

Regarding C49G A57U, the yeast fitness amounted to 0.792.

C33U C34A A36G A42U: the yeast fitness stood at 0.73.

With U7A G44C A45U, the yeast fitness amounted to 0.503.

For U35C A42C A43G, the yeast fitness came to 0.617.

Turning to C11U C31G C46A U54C C61G, the yeast fitness was no more than 0.5.

For the variant C5A U28G, the yeast fitness was found to be 0.609.

On to G52C C62A, for which the yeast fitness amounted to 0.596.

For U26C C34U G44C U47G, the yeast fitness was no more than 0.5.

In the case of U13C A40G G63A G67A, the yeast fitness was no more than 0.5.

For the variant C55G A57G, the yeast fitness worked out at 0.638.

Regarding U54G C66A, the yeast fitness was 0.549.

For the variant C5U U7G A45G A70C, the yeast fitness is no more than 0.5.

With C5G A37C G38A C60G, the yeast fitness is no more than 0.5.

A15C A20G G51A: the yeast fitness is no more than 0.5.

Turning to C4G C30G G58A, the yeast fitness was no more than 0.5.

For G41A U47G, the yeast fitness was 0.655.

Take G9A U28C C30U A69U: the yeast fitness is no more than 0.5.

Consider G58C A65U, for which the yeast fitness turned out to be 0.88.

Take U2C C5G G9A A15U A69U: the yeast fitness is no more than 0.5.

As for C31U C34U A57C, the yeast fitness is no more than 0.5.

G10A A15G C34G G68A: the yeast fitness is no more than 0.5.

As for C27A U54C, the yeast fitness is 0.991.

In the case of G12U C24A G44A A65U, the yeast fitness was no more than 0.5.

For the variant U7A U8A U35C C62A, the yeast fitness turned out to be 0.537.

As to C5G U13A G23A G38A G48A C60A, the yeast fitness is no more than 0.5.

Regarding G12C C24U C55U, the yeast fitness came out at 0.564.

On to U47C G58A G67A, for which the yeast fitness came to 0.584.

Regarding U7C U32C, the yeast fitness stood at 0.776.

As to U32C A37U G48A G63C, the yeast fitness was no more than 0.5.

Take G10C C66U: the yeast fitness came out at 0.577.

Take C24G U26A C31U A45C A69U: the yeast fitness is no more than 0.5.

In the case of C11A A15U A20G, the yeast fitness was no more than 0.5.

Regarding C4A U35C, the yeast fitness was found to be 0.834.
